Measured values reported in ChEMBL document CHEMBL4152207, “Discovery of potent and selective BRD4 inhibitors capable of blocking TLR3-induced acute airway inflammation” (Eur J Med Chem, 2018).
pIC50: −log10 of the molar value. Calls of active or inactive are those of the source. The rule behind the calls is not given here.

Tests used:
[1] = Total clearance in rat at 10 mg/kg, iv; assay type: ADME, organism-based; settings: in vivo
Mus musculus [2] = experiment: Anti-inflammatory activity in poly(I:C)-induced airway inflammation C57BL/6 mouse model assessed as reduction in mKC expression in lung at 10 mg/kg, ip administered 1 day prior to poly(I:C) stimulation and redosed on day 2 followed by poly(I:C) stimulation; assay type: functional, organism-based
How it was run: (§1)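 Male C57BL/6J mice, 12 weeks old, were given 10 mg/kg i.p. one day before stimulation. The next day they got a second dose, immediately followed by intranasal poly(I:C) (300 μg in 50 μL PBS) or PBS alone. Compound was taken up in DMSO and diluted in 10% hydroxypropyl β-cyclodextrin in PBS. Mice were euthanized one day later and lung tissue was collected for cytokine expression.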

Mus musculus [3] = experiment: Anti-inflammatory activity in poly(I:C)-induced airway inflammation C57BL/6 mouse model assessed as reduction in mCIG5 expression in lung at 10 mg/kg, ip administered 1 day prior to poly(I:C) stimulation and redosed on day 2 followed by poly(I:C) stimulation; assay type: functional, organism-based; how it was run: as §1
[4] = target: T1, Bromodomain-containing protein 4 (Homo sapiens, UniProt O60885); experiment: Inhibition of BRD4 in human SAE cells assessed as reduction in TLR3 agonist poly(I:C) -induced grobeta RNA expression preincubated for 24 hrs followed by poly(I:C) addition and measured after 4 hrs by SYBR green dye-based qRT-PCR analysis; assay type: cell-based
[5] = Volume of distribution at steady state in rat at 10 mg/kg, iv; assay type: ADME, organism-based; settings: in vivo, read-out: Vdss
[6] = target: T1, Bromodomain-containing protein 4; experiment: Inhibition of BRD4 in human SAE cells assessed as reduction in TLR3 agonist poly(I:C) -induced IL-8 RNA expression preincubated for 24 hrs followed by poly(I:C) addition and measured after 4 hrs by SYBR green dye-based qRT-PCR analysis; assay type: cell-based
[7] = AUC (0 to t) in rat at 20 mg/kg, po; assay type: ADME, organism-based; settings: in vivo
[8] = target: T1, Bromodomain-containing protein 4; experiment: Inhibition of BRD4 in human SAE cells assessed as reduction in TLR3 agonist poly(I:C) -induced ISG54 RNA expression preincubated for 24 hrs followed by poly(I:C) addition and measured after 4 hrs by SYBR green dye-based qRT-PCR analysis; assay type: cell-based
Mus musculus [9] = experiment: (§2) Anti-inflammatory activity in poly(I:C)-induced airway inflammation C57BL/6 mouse model assessed as reduction in neutrophils recruitment into bronchoalveolar lavage fluid at 10 mg/kg, ip administered 1 day prior to poly(I:C) stimulation and redosed on day 2 followed by poly(I:C) stimulation by trypan blue staining-based hemocytometric analysis; assay type: functional, organism-based
[10] = AUC (0 to t) in rat at 10 mg/kg, iv; assay type: ADME, organism-based; settings: in vivo
CREB-binding protein = CREB-binding protein (Homo sapiens, UniProt Q92793); experiment: Inhibition of CBP (unknown origin) after 1 hr by TR-FRET assay
How it was run: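 Isolated bromodomain in a kit TR-FRET assay. Inhibitor series 0.01 nM to 100 μM, incubated 1 h at room temperature. Excitation 340 nm, emission read at 620 and 670 nm with 100 μs delay and 500 μs window. IC50 from the sigmoidal plot of the 670/620 ratio against concentration. Mean of at least two runs.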

[11] = Cmax in rat at 20 mg/kg, po; assay type: ADME, organism-based; set-up: dose 20 mg/kg, route oral; settings: in vivo
[12] = target: T1, Bromodomain-containing protein 4; experiment: Inhibition of BRD4 in human SAE cells assessed as reduction in TLR3 agonist poly(I:C) -induced ISG56 RNA expression preincubated for 24 hrs followed by poly(I:C) addition and measured after 4 hrs by SYBR green dye-based qRT-PCR analysis; assay type: cell-based
Mus musculus [13] = experiment: Anti-inflammatory activity in poly(I:C)-induced airway inflammation C57BL/6 mouse model assessed as reduction in mIL6 expression in lung at 10 mg/kg, ip administered 1 day prior to poly(I:C) stimulation and redosed on day 2 followed by poly(I:C) stimulation; assay type: functional, organism-based; how it was run: as §1
Mus musculus [14] = experiment: Anti-inflammatory activity in poly(I:C)-induced airway inflammation C57BL/6 mouse model assessed as reduction in mISG54 expression in lung at 10 mg/kg, ip administered 1 day prior to poly(I:C) stimulation and redosed on day 2 followed by poly(I:C) stimulation; assay type: functional, organism-based; how it was run: as §1
[15] = Half life in rat at 10 mg/kg, iv; assay type: ADME, organism-based; settings: in vivo
Mus musculus [16] = experiment: as §2, with “total cells in” for “neutrophils recruitment into”; assay type: functional, organism-based

Sequence of CREB-binding protein (Q92793 whole entry): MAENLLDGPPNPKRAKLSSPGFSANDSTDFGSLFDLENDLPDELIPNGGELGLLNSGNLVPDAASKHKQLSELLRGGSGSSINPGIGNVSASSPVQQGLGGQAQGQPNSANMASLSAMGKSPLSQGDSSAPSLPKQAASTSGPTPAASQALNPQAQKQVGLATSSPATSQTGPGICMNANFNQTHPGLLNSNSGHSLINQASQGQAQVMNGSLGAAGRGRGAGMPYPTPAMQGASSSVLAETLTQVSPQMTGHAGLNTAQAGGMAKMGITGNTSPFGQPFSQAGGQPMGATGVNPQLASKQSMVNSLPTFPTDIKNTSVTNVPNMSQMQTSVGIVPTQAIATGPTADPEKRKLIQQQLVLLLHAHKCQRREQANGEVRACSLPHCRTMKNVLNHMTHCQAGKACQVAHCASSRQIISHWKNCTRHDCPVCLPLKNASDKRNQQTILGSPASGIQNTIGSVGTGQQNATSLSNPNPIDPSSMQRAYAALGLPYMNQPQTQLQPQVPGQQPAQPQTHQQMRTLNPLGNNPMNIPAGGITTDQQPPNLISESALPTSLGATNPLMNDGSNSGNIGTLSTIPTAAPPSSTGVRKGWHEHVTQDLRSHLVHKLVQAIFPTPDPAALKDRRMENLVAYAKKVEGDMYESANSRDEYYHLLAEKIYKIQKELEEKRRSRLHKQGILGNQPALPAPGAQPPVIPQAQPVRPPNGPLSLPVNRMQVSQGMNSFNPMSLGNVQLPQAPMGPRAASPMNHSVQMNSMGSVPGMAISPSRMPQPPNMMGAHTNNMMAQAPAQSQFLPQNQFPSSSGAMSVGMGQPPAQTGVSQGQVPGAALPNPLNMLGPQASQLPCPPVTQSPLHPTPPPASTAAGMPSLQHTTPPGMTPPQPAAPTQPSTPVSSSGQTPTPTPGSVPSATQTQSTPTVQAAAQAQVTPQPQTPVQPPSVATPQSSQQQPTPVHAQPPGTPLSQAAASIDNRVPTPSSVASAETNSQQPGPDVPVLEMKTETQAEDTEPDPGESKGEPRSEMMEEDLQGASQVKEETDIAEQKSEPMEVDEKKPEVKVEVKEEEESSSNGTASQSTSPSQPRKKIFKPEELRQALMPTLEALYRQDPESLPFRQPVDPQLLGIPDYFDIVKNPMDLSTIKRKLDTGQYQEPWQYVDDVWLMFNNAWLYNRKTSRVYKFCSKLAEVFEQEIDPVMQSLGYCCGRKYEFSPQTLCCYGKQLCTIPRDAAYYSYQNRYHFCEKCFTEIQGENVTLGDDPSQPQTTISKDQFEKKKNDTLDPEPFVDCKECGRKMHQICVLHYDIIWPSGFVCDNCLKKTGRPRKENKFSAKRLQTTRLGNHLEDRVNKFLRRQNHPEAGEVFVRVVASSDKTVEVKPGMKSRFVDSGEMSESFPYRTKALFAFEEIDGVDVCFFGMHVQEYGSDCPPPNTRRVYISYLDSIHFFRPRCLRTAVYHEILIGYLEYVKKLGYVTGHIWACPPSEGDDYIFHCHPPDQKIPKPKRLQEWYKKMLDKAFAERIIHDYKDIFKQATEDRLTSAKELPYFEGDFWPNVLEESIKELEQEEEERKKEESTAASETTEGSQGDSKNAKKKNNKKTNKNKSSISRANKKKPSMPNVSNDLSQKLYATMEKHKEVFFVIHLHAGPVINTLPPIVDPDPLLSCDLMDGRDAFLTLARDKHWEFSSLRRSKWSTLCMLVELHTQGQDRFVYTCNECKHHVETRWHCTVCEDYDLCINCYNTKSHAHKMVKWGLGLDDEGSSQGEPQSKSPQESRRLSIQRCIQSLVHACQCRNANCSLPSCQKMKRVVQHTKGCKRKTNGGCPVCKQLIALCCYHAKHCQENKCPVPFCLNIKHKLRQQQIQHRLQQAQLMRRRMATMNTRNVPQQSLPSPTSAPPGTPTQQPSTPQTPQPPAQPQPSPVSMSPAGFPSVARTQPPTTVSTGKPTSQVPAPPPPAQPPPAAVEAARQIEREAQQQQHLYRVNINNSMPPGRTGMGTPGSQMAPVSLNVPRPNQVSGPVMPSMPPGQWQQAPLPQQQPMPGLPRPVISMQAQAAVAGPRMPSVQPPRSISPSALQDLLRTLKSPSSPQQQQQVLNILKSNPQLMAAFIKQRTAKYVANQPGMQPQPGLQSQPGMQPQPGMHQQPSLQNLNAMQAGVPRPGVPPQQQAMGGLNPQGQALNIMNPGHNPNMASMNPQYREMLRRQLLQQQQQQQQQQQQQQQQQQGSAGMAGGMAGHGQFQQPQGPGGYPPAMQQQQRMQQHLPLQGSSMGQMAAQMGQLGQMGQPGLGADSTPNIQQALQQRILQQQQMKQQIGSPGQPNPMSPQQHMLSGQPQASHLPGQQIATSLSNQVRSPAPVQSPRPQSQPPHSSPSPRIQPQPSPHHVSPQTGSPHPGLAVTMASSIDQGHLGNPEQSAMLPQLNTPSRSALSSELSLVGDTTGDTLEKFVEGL

| Structure (SMILES) | clearance [1] | Activity (Mus musculus [2]) | Activity (Mus musculus [3]) | pIC50 [4] | Vd [5] | pIC50 [6] | AUC(0-t) [7] | pIC50 [8] | Activity (Mus musculus [9]) | AUC(0-t) [10] | pIC50 (CREB-binding protein) | Cmax [11] | pIC50 [12] | Activity (Mus musculus [13]) | Activity (Mus musculus [14]) | half-life [15] | Activity (Mus musculus [16]) |
| --- | --- | --- | --- | --- | --- | --- | --- | --- | --- | --- | --- | --- | --- | --- | --- | --- | --- |
| Cc1cc(/N=N/c2ccc3c(c2)CCC(=O)N3)c(N)cc1O | 11.5 mL/min/kg | Active | Active | 6.24 | 0.864 L/kg | 6.28 | 450 ng·h/mL | 6.31 | Active | 14700 ng·h/mL | < 5.00 | 80 ng/mL | 6.29 | Active | Active | 1.2 h | Active |
| COc1cc(OC)c2c(=O)[nH]c(-c3cc(C)c(OCCO)c(C)c3)nc2c1 [APABETALONE] | – | inactive | inactive | – | – | – | – | – | inactive | – | < 5.00 | – | – | inactive | inactive | – | – |
| Cc1sc2c(c1C)C(c1ccc(Cl)cc1)=N[C@@H](CC(=O)OC(C)(C)C)c1nnc(C)n1-2 | – | inactive | inactive | – | – | – | – | – | inactive | – | 5.02 | – | – | inactive | inactive | – | – |
| CC(C)(C)c1cc(-c2nnc(-c3cc(F)cc(Cl)c3)o2)no1 | – | – | – | 5.41 | – | 5.37 | – | 5.10 | – | – | – | – | 5.11 | – | – | – | – |
